# Laboratory results published in ChEMBL document CHEMBL1134325, “Diaminoindanes as microsomal triglyceride transfer protein inhibitors” (J Med Chem, 2001).
# Several values for one entry are separate records, joined by “and”; a condition that tells them apart may be missing. Identical values can stand only once.
# How the values were obtained:
# [1] = system: Rattus norvegicus; experiment: Inhibition of total cholesterol in normolipidemic rats after 2 hr of 50 mg/kg oral dosing; no significant change; format: functional, organism-based; parameters: dose 50 mg/kg
# How it was run: (§1)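 Overnight-fasted normolipidemic rats received a single oral dose in cornstarch vehicle. Blood was drawn at 2, 6 and 24 h post-dose and assayed for triglycerides and total cholesterol, with free access to food after the 6 h sample. Value is mean percent inhibition versus a separate vehicle-treated group, unpaired t test p < 0.05, NS = no significant change, N = 6.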
# [2] = system: Rattus norvegicus; experiment: Inhibition of plasma triglycerides in normolipidemic rats after 24 h of 50 mg/kg oral dosing; no significant change; format: functional, organism-based; parameters: dose 50 mg/kg; how it was run: as §1
# [3] = system: Rattus norvegicus; experiment: Inhibition of plasma triglycerides in normolipidemic rats after 6 h of […] mg/kg oral dosing; no significant change; format: functional, organism-based; parameters: dose 50 mg/kg
# [4] = molecular target: T1, Microsomal triglyceride transfer protein large subunit (Homo sapiens, UniProt P55157); experiment: In vitro inhibitory activity against MTP using MTP transfer assay
# T1 sequence (P55157 whole entry): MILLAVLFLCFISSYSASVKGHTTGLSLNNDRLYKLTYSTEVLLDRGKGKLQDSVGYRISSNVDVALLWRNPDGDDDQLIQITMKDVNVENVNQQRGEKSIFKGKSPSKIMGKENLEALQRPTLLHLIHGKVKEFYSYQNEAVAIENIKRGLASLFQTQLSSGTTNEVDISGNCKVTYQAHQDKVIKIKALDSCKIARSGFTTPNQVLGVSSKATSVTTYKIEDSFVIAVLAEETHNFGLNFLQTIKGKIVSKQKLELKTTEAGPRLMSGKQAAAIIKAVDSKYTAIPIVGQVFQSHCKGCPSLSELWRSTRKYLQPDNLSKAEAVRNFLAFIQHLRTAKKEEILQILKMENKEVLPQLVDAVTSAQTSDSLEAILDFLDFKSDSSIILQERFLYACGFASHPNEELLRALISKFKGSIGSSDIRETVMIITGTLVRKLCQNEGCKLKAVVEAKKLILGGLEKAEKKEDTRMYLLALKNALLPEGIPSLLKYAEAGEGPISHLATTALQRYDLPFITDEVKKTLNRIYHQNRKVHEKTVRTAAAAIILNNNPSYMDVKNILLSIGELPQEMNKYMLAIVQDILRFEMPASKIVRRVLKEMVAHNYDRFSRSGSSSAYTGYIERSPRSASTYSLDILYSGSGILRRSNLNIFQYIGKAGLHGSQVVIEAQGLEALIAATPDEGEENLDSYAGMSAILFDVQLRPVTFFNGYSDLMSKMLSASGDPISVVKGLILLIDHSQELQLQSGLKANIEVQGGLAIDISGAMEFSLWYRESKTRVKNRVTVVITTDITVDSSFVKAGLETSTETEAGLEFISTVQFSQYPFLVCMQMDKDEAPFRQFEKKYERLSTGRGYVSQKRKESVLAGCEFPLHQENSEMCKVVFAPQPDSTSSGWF
# [5] = system: Rattus norvegicus; experiment: Inhibition of plasma triglycerides in normolipidemic rats after 2 hr of 50 mg/kg oral dosing; no significant change; format: functional, organism-based; parameters: dose 50 mg/kg; how it was run: as §1
# [6] = system: Rattus norvegicus; experiment: Inhibition of total cholesterol in normolipidemic rats after 6 h of […] mg/kg oral dosing; no significant change; format: functional, organism-based; parameters: dose 50 mg/kg
# [7] = system: Rattus norvegicus; experiment: (§2) Inhibition of total cholesterol in normolipidemic rats after 24 hr of 50 mg/kg oral dosing; format: functional, organism-based; parameters: dose 50 mg/kg; how it was run: as §1
# [8] = system: Canis familiaris; experiment: Inhibition of plasma total triglycerides in the normolipidemic dogs after day 4 of oral administration of 10 mg/kg/day. Values in the parentheses indicate mean percent inhibition for drug treated dogs.; format: functional, Canis lupus familiaris
# [9] = system: Canis familiaris; experiment: Inhibition of plasma total cholesterol in the normolipidemic dogs after day 3 of oral administration of 10 mg/kg/day.; format: functional, Canis lupus familiaris
# How it was run: (§3)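 Normolipidemic dogs dosed once daily for 4 days by oral gavage, compound suspended in cornstarch vehicle. Plasma sampled 24 h after dosing on days 0, 2, 3 and 4, assayed for triglycerides and total cholesterol (mg/dL). Mean percent inhibition versus day-0 level is given for treated dogs; n = 6 per group; significance by one-way ANOVA, p < 0.05.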
# [10] = system: Canis familiaris; experiment: Inhibition of plasma total cholesterol in the normolipidemic dogs after day 3 of oral administration of 5 mg/kg/day.; format: functional, Canis lupus familiaris; how it was run: as §3
# [11] = system: Canis familiaris; experiment: Inhibition of plasma total triglycerides in the normolipidemic dogs after day 2 of oral administration of 5 mg/kg/day.; format: functional, Canis lupus familiaris; how it was run: as §3
# [12] = system: Rattus norvegicus; experiment: Inhibition of plasma triglycerides in normolipidemic rats after 24 hr of 10 mg/kg oral dosing; no significant change; format: functional, organism-based; parameters: dose 10 mg/kg; how it was run: as §1
# [13] = system: Canis familiaris; experiment: Inhibition of plasma total triglycerides in the normolipidemic dogs after day 2 of oral administration of 10 mg/kg/day.; format: functional, Canis lupus familiaris; how it was run: as §3
# [14] = system: Canis familiaris; experiment: Inhibition of plasma total triglycerides in the normolipidemic dogs after day 0 of oral administration of 5 mg/kg/day.; format: functional, Canis lupus familiaris; how it was run: as §3
# [15] = system: Rattus norvegicus; experiment: Inhibition of total cholesterol in normolipidemic rats after 24 hr of 10 mg/kg oral dosing; no significant change; format: functional, organism-based; parameters: dose 10 mg/kg; how it was run: as §1
# [16] = system: Rattus norvegicus; experiment: Inhibition of plasma triglycerides in normolipidemic rats after 6 hr of 50 mg/kg oral dosing; format: functional; how it was run: as §1
# [17] = system: Canis familiaris; experiment: Inhibition of plasma total triglycerides in the normolipidemic dogs after day 0 of oral administration of 10 mg/kg/day.; format: functional, Canis lupus familiaris; how it was run: as §3
# [18] = system: Rattus norvegicus; experiment: Inhibition of total cholesterol in normolipidemic rats after 6 hr of 50 mg/kg oral dosing; format: functional; how it was run: as §1
# [19] = system: Canis familiaris; experiment: Inhibition of plasma total cholesterol in the normolipidemic dogs after day 0 of oral administration of 5 mg/kg/day.; format: functional, Canis lupus familiaris; how it was run: as §3
# [20] = system: Rattus norvegicus; experiment: Inhibition of total cholesterol in normolipidemic rats after 2 hr of 50 mg/kg oral dosing; format: functional; how it was run: as §1
# [21] = system: Canis familiaris; experiment: Inhibition of plasma total triglycerides in the normolipidemic dogs after day 4 of oral administration of 5 mg/kg/day.; format: functional, Canis lupus familiaris
# [22] = system: Rattus norvegicus; experiment: Inhibition of plasma triglycerides in normolipidemic rats after 2 hr of 10 mg/kg oral dosing; format: functional; how it was run: as §1
# [23] = system: Canis familiaris; experiment: Inhibition of plasma total triglycerides in the normolipidemic dogs after day 3 of oral administration of 5 mg/kg/day.; format: functional, Canis lupus familiaris
# [24] = system: Canis familiaris; experiment: Inhibition of plasma total cholesterol in the normolipidemic dogs after day 2 of oral administration of 5 mg/kg/day.; format: functional, Canis lupus familiaris; how it was run: as §3
# [25] = system: Canis familiaris; experiment: Inhibition of plasma total cholesterol in the normolipidemic dogs after day 0 of oral administration of 10 mg/kg/day.; format: functional, Canis lupus familiaris; how it was run: as §3
# [26] = system: Canis familiaris; experiment: Inhibition of plasma total cholesterol in the normolipidemic dogs after day 2 of oral administration of 10 mg/kg/day.; format: functional, Canis lupus familiaris; how it was run: as §3
# [27] = system: Rattus norvegicus; experiment: Inhibition of total cholesterol in normolipidemic rats after 6 hr of 10 mg/kg oral dosing; format: functional; how it was run: as §1
# [28] = system: Canis familiaris; experiment: Inhibition of plasma total cholesterol in the normolipidemic dogs after day 4 of oral administration of 10 mg/kg/day. Values in the parentheses indicate mean percent inhibition for drug treated dogs.; format: functional, Canis lupus familiaris; how it was run: as §3
# [29] = system: Canis familiaris; experiment: Inhibition of plasma total triglycerides in the normolipidemic dogs after day 3 of oral administration of 10 mg/kg/day.; format: functional, Canis lupus familiaris
# [30] = system: Rattus norvegicus; experiment: Inhibition of plasma triglycerides in normolipidemic rats after 2 hr of 50 mg/kg oral dosing; format: functional; how it was run: as §1
# [31] = system: Rattus norvegicus; experiment: Inhibition of total cholesterol in normolipidemic rats after 2 hr of 10 mg/kg oral dosing; format: functional; how it was run: as §1
# [32] = system: Rattus norvegicus; experiment: Inhibition of plasma triglycerides in normolipidemic rats after 6 hr of 10 mg/kg oral dosing; format: functional; how it was run: as §1
# [33] = system: Canis familiaris; experiment: Inhibition of plasma total cholesterol in the normolipidemic dogs after day 4 of oral administration of 5 mg/kg/day. Values in the parentheses indicate mean percent inhibition for drug treated dogs.; format: functional, Canis lupus familiaris; how it was run: as §3
# [34] = system: Rattus norvegicus; experiment: as §2; format: functional; how it was run: as §1
# [35] = system: Canis familiaris; experiment: Inhibition of plasma total cholesterol in the normolipidemic dogs after day 2 of oral administration of 5 mg/kg/ day.; format: functional, Canis lupus familiaris; how it was run: as §3
# [36] = system: Canis familiaris; experiment: Inhibition of plasma total cholesterol in the normolipidemic dogs after day 4 of oral administration of 5 mg/kg/day; format: functional, Canis lupus familiaris; how it was run: as §3
# [37] = system: Rattus norvegicus; experiment: Inhibition of total cholesterol in normolipidemic rats after 6 hr of 5 mg/kg oral dosing; format: functional; conditions: 5 mg/kg; how it was run: as §1
# [38] = system: Rattus norvegicus; experiment: Inhibition of plasma triglycerides in normolipidemic rats after 24 hr of 50 mg/kg oral dosing; format: functional; how it was run: as §1
# [39] = system: Rattus norvegicus; experiment: Inhibition of total cholesterol in normolipidemic rats after 2 h of 5 mg/kg oral dosing; format: functional; conditions: 5 mg/kg; how it was run: as §1
# [40] = system: Rattus norvegicus; experiment: Inhibition of total cholesterol in normolipidemic rats after 24 hr of 5 mg/kg oral dosing; no significant change; format: functional, organism-based; parameters: dose 5 mg/kg; how it was run: as §1
# [41] = system: Canis familiaris; experiment: Inhibition of plasma total triglycerides in the normolipidemic dogs after day 4 of oral administration of 5 mg/kg/day; format: functional, Canis lupus familiaris
smiles,measurement,setting,value
COC(=O)NCCC1Cc2ccc(NC(=O)c3cccc(C)c3-c3ccc(C(F)(F)F)cc3)cc2C1 (configuration not stated),NS,[1],no significant change
same,NS,[2],no significant change
same,NS,[3],no significant change
same,IC50,[4],70 nM
same,NS,[5],no significant change
same,NS,[6],no significant change
same,NS,[7],no significant change
Cc1cccc(C(=O)Nc2ccc3c(c2)C[C@@H](NCc2ccccn2)C3)c1-c1ccc(C(F)(F)F)cc1,Lipid level,[8],<23 mg/dL
same,Lipid level,[9],<54 mg/dL
same,Lipid level,[10],<99 mg/dL
same,Lipid level,[11],38 mg/dL
same,NS,[12],no significant change
same,NS,[2],no significant change
same,Lipid level,[13],<26 mg/dL
same,Lipid level,[14],36 mg/dL
same,NS,[15],no significant change
same,Reduction,[16],88%
same,Lipid level,[17],46 mg/dL
same,Reduction,[18],57%
same,Lipid level,[19],130 mg/dL
same,Reduction,[20],40%
same,IC50,[4],100 nM
same,Lipid level,[21],32 mg/dL
same,Reduction,[22],86%
same,Lipid level,[23],41 mg/dL
same,Lipid level,[24],<110 mg/dL
same,Lipid level,[25],125 mg/dL
same,Lipid level,[26],<69 mg/dL
same,Reduction,[27],35%
same,Lipid level,[28],<36 mg/dL
same,Lipid level,[29],<27 mg/dL
same,Reduction,[30],91%
same,Reduction,[31],34%
same,Reduction,[32],47%
same,Lipid level,[33],<94 mg/dL
same,Reduction,[34],29%
Cc1cccc(C(=O)Nc2ccc3c(c2)C[C@H](NS(=O)(=O)c2cccs2)C3)c1-c1ccc(C(F)(F)F)cc1,Lipid level,[35],<81 mg/dL
same,Lipid level,[36],<70 mg/dL
same,Reduction,[37],50% and 34%
same,Lipid level,[10],<72 mg/dL
same,Lipid level,[11],<24 mg/dL
same,NS,[12],no significant change
same,Reduction,[38],76%
same,Lipid level,[14],31 mg/dL
same,NS,[15],no significant change
same,Reduction,[16]; 50 mg/kg,83% and 56%
same,Reduction,[39],25% and 23%
same,Lipid level,[19],120 mg/dL
same,IC50,[4],50 nM
same,NS,[40],no significant change
same,Reduction,[22],83%
same,Lipid level,[23],<24 mg/dL
same,Reduction,[27],39%
same,Reduction,[30]; 50 mg/kg,88% and 83%
same,Reduction,[31],26%
same,Reduction,[32],56%
same,Lipid level,[41],<20 mg/dL
